In paper PMC4664024 (Blood Coagulation & Fibrinolysis, 2015):
Where two headings read alike, the source gives them in different places.

What was measured:
[1] = assay type: in vivo, human
[2] = healthy Japanese individuals, cited from earlier work
exogenous bovine Xa = exogenous bovine Xa (Bos taurus, UniProt P00743); assay: Plasma concentration by functional anti-Xa test in orthopaedic patients; assay type: in vivo; details: for range of concentrations observed with the anti-Xa functional tests: T0, before starting the treatment
Chain of exogenous bovine Xa (P00743 234-492 limits assumed): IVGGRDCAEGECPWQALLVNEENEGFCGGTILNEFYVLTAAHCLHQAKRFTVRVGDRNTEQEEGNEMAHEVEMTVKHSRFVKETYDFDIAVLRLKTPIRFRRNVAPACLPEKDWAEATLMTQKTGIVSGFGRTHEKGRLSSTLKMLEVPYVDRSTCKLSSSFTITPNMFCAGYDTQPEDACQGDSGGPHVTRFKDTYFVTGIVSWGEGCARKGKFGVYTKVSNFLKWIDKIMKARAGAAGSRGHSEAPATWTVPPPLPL
Chain of exogenous bovine Xa (P00743 41-180 limits assumed): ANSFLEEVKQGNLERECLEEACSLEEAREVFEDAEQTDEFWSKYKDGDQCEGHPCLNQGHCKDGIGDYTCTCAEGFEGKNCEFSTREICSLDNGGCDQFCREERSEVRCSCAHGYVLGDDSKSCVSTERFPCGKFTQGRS

[3] = system: activated partial thromboplastin clotting time (aPTT); assay: Activated partial thromboplastin time; assay type: in vivo, human; details: at peak concentration and at steady state (T2–T3)
Method in brief: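 Blood drawn the day before surgery (T0), then 2 h ± 10 min post-dose on day 4 ± 1 (T2) and day 7 ± 1 (T3). aPTT (s) run on an automated coagulation analyser. Reported as median and 25th–75th percentiles; Wilcoxon signed-rank test for repeated measures.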

Structure (SMILES): COc1ccc(-n2nc(C(N)=O)c3c2C(=O)N(c2ccc(N4CCCCC4=O)cc2)CC3)cc1 [Apixaban]
- Cmax ([1]; human, plasma, oral, 2.5 mg): 75 ± 37 ng/mL
- minimum period before reaching the steady state ([2]; 2.5 mg twice daily): ≥ 3 treatment days
- Cmax ([2]; after 7 days of 2.5-mg twice-daily treatment): 84 ng/mL
- Cmax ([2]; after a first intake of 2.5 mg): 51 ± 25 ng/mL
- plasma concentration by anti-Xa functional assay, arithmetic mean and SD (exogenous bovine Xa; T0 (D−1), before starting the treatment): 6 ± 7.5 ng/mL
- range of concentrations observed with the anti-Xa functional tests (exogenous bovine Xa): 0 to 24 ng/mL
- mean increase in aPTT [3]: 6 s

Structure (SMILES): O=C(NC[C@H]1CN(c2ccc(N3CCOCC3=O)cc2)C(=O)O1)c1ccc(Cl)s1 [Rivaroxaban]
- interindividual variation in the Cmax (coefficient of variation) ([1]; T1, first intake the day after surgery): around 100%
- range of concentrations observed with the anti-Xa functional tests (exogenous bovine Xa): 0 to 25 ng/mL
- mean increase in aPTT [3]: 15 s
